Measurements from article PMC4475445 (Journal of immunology (Baltimore, Md. : 1950), 2015).

How the values were obtained:
BMMΦ [1] = assay: Apoptosis assay; type: cell-based; settings: wild-type and Btk-/-Tec-/- BMMΦ, several doses, Figure S2D
How it was run: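 Bone marrow was flushed from femurs and tibias of 6–15-week-old mice, red cells were lysed, and the cells were filtered and plated at 7.5 × 10^5 cells/ml. Cells were grown in DMEM with 10% heat-inactivated FBS, 10 mM Hepes and 10% CMG 12-14 conditioned medium as the M-CSF source, and re-plated on day 5. Apoptosis was scored by annexin V/7-AAD staining and flow cytometry.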

BMMΦ [2] = assay: TLR-dependent cytokine secretion; type: cell-based, mouse; settings: 30 min pretreatment, then LPS or CpG 16 h; wild-type and Btk-/-Tec-/- BMMΦ
Tec = molecular target: T1, Tec (Homo sapiens, UniProt P42680); assay: HotSpot radioisotope kinase assay; type: biochemical
T1 sequence (P42680 1-631): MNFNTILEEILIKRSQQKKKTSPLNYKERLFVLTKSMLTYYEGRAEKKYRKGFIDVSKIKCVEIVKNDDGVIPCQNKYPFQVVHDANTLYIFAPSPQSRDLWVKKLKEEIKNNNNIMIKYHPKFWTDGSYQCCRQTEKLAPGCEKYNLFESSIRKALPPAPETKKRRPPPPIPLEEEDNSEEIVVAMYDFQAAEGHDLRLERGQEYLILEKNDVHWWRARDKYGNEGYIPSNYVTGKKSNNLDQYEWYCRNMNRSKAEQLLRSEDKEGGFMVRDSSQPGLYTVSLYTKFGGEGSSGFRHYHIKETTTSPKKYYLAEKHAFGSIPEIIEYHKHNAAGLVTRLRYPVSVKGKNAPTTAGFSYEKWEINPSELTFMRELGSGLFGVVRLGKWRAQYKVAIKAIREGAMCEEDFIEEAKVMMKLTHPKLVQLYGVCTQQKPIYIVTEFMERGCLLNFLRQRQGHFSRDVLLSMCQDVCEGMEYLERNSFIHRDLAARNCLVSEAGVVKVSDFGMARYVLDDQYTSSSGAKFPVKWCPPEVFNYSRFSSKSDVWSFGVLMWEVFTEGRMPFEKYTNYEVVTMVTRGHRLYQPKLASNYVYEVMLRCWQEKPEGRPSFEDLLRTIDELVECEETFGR
How it was run: (§1)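 Radiometric HotSpot assay with P81 filter capture. Kinase was added to freshly prepared substrate with cofactors and preincubated 30 min at room temperature, then started with 33P-ATP, with ATP at Km or 10× Km. Reactions ran 2 hr at room temperature; unreacted phosphate was washed off with 0.1% phosphoric acid. Test compound: 10 doses, […] serial dilution from 10 μM. Duplicates; staurosporine positive control.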

Tec kinases = assay: Kinase selectivity panel; type: biochemical; settings: 1μM test concentration, 10 μM 33P-ATP; Supplemental Table 2
How it was run: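 Test compound was dissolved in DMSO and tested at 1 μM final. Each kinase was added to fresh substrate with cofactors in reaction buffer and preincubated 30 min at room temperature. Reactions were started with 10 μM 33P-ATP and ran 2 hr at room temperature. After termination, unreacted phosphate was washed off with 0.1% phosphoric acid and bound label was read by P81 filtration. Run in duplicate; 10 μM staurosporine positive control.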

Btk = Btk (Homo sapiens, UniProt Q06187); assay: HotSpot radioisotope kinase assay; type: biochemical
Chain of Btk (Q06187 whole entry): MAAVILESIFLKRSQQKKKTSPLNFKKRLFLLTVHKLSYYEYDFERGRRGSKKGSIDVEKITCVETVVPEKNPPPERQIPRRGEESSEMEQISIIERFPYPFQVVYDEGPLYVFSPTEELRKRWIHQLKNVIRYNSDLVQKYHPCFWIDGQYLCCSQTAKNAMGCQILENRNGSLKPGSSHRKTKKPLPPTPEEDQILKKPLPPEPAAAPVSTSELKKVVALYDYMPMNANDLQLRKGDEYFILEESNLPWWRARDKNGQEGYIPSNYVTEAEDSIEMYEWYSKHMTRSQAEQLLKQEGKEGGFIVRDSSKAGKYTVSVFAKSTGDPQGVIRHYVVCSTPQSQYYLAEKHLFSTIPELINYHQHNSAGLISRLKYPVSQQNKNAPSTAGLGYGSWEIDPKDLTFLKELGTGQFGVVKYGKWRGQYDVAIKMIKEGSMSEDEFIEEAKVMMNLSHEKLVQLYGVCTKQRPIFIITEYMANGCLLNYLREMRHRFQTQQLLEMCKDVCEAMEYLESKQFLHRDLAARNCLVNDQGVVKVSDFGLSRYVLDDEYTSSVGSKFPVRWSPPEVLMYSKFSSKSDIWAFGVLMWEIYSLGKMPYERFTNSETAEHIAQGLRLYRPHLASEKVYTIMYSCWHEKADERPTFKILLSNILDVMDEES
How it was run: as §1

ITK = molecular target: T2, ITK (Homo sapiens, UniProt Q08881); assay: HotSpot radioisotope kinase assay; type: biochemical
T2 sequence (Q08881 1-620): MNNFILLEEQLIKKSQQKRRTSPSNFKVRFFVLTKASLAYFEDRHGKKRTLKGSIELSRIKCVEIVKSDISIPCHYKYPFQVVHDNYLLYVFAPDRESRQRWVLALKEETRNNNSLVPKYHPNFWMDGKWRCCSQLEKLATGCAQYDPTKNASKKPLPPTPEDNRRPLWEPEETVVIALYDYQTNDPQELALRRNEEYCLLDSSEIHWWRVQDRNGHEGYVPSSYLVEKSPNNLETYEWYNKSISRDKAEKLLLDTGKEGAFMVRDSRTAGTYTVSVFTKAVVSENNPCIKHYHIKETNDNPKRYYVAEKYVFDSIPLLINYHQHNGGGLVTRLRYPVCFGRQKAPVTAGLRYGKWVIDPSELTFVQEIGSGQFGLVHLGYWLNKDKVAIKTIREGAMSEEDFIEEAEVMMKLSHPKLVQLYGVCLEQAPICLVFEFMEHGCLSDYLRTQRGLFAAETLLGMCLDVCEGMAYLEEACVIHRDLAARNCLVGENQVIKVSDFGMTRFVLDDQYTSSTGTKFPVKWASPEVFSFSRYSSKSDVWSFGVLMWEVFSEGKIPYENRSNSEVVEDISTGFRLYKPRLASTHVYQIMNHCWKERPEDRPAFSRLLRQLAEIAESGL
How it was run: as §1

Bmx = molecular target: T3, Bmx (Homo sapiens, UniProt P51813); assay: HotSpot radioisotope kinase assay; type: biochemical
T3 sequence (P51813 1-675): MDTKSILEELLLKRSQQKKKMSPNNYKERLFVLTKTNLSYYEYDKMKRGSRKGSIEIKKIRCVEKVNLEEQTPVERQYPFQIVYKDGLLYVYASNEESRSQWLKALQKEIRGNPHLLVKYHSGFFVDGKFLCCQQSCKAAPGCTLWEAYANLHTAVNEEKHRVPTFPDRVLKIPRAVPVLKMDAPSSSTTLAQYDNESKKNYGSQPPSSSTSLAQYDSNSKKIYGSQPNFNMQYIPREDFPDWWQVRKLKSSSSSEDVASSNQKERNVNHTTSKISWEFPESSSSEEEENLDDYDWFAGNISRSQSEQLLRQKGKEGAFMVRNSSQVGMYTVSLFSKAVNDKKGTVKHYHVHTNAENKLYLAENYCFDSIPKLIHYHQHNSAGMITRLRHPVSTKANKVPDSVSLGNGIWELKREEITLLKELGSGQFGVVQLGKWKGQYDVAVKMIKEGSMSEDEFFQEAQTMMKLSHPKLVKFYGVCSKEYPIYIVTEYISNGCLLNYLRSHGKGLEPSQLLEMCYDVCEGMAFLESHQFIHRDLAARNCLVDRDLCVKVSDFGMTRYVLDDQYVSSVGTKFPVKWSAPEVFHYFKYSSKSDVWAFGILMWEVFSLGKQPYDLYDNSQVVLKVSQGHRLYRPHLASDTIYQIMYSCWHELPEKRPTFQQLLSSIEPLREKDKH
How it was run: as §1

| SMILES | Percentage of dead (7-AAD positive) or apoptotic (Annexin V positive) cells (BMMΦ [1]) | TLR-dependent secretion of IL6 (BMMΦ [2]) | TLR-dependent secretion of TNF (BMMΦ [2]) | IC50 (Tec) | Kinase selectivity (Tec kinases) | IC50 (Btk) | IC50 (ITK) | IC50 (Bmx) |
| --- | --- | --- | --- | --- | --- | --- | --- | --- |
| C=CC(=O)Nc1cccc(Nc2nc(Nc3ccc(OCCOC)cc3)ncc2F)c1 [CC-292] | did not alter | decreased | decreased | – | – | – | – | – |
| C=CC(=O)Nc1cccc(Nc2nc(Nc3ccc(OCCOC)c(F)c3)ncc2F)c1 [Compound1, N-(3-((5-fluoro-2-((3-fluoro-4-(2-methoxyethoxy)phenyl)amino)pyrimidin-4-yl)amino)phenyl)acrylamide] | – | – | – | 0.022 µM | highly selective for Tec kinases | 0.0125 µM | 0.172 µM | 0.0021 µM |
